Laboratory results taken from ChEMBL document CHEMBL1138050, “Furan-2-ylmethylene thiazolidinediones as novel, potent, and selective inhibitors of phosphoinositide 3-kinase gamma” (J Med Chem, 2006).

Key:
[1] = biological target: Dual specificity mitogen-activated protein kinase kinase 6 (Homo sapiens) (UniProt P52564); assay: Residual activity at human MKK6 at 10 uM in presence of 10 uM ATP relative to control
How it was run: (§1)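 Single-concentration counter-screen across a panel of 80 Ser/Thr and Tyr protein kinases. Compound was tested at 10 µM with ATP at 10 µM. Activity remaining in each kinase is expressed relative to control.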

[2] = biological target: Serine/threonine-protein kinase PAK 2 (Homo sapiens) (UniProt Q13177); assay: Residual activity at human PAK2 at 10 uM in presence of 10 uM ATP relative to control; how it was run: as §1
[3] = biological target: Platelet-derived growth factor receptor alpha (Homo sapiens) (UniProt P16234); assay: Residual activity at human PDGFRalpha at 10 uM in presence of 10 uM ATP relative to control; how it was run: as §1
[4] = biological target: Platelet-derived growth factor receptor beta (Homo sapiens) (UniProt P09619); assay: Residual activity at human PDGFRbeta at 10 uM in presence of 10 uM ATP relative to control; how it was run: as §1
Sequence of Platelet-derived growth factor receptor beta (Homo sapiens) (P09619 whole entry): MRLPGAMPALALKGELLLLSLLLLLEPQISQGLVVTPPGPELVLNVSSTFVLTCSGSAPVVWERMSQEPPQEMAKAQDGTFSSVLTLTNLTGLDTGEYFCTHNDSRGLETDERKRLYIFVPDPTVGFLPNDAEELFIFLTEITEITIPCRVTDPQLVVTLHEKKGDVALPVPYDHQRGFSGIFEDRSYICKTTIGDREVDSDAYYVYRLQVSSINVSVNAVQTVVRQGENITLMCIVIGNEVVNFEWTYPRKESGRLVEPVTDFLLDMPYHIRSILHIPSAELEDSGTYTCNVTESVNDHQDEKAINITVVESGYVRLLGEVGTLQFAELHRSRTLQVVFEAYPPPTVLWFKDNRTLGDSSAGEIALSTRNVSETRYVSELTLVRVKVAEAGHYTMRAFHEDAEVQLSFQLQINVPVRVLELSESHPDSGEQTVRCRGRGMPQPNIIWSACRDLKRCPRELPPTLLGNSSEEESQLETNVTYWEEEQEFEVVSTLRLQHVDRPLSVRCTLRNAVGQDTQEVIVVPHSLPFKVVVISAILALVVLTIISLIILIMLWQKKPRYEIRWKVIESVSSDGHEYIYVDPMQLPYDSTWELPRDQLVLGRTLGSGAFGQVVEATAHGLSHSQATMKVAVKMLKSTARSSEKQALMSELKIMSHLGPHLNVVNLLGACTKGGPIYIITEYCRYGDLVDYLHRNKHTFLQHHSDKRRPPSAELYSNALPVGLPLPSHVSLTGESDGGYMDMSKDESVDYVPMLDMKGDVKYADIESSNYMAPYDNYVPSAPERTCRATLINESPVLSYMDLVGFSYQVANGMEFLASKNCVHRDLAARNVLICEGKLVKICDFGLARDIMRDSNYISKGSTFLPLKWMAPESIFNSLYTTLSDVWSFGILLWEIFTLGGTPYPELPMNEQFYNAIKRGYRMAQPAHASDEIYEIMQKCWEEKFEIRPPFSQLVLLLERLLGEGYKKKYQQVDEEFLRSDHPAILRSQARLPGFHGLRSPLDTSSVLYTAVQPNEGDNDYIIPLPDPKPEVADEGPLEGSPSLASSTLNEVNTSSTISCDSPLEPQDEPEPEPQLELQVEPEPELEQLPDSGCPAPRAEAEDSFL

[5] = biological target: RAC-beta serine/threonine-protein kinase (Homo sapiens) (UniProt P31751); assay: Residual activity at human PKBbeta at 10 uM in presence of 10 uM ATP relative to control; how it was run: as §1
Sequence of RAC-beta serine/threonine-protein kinase (Homo sapiens) (P31751 whole entry): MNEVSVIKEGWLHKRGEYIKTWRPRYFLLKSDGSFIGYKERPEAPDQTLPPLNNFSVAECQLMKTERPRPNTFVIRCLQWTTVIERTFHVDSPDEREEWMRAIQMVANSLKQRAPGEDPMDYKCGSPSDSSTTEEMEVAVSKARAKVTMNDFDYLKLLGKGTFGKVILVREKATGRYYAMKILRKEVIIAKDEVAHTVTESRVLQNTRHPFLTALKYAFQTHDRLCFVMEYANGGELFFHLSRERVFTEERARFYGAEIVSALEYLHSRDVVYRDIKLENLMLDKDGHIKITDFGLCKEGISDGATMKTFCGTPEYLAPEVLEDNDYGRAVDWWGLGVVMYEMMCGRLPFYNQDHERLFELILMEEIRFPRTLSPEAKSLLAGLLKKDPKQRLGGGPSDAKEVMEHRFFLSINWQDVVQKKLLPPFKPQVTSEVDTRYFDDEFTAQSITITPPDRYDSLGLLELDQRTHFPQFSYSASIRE

[6] = biological target: RAC-gamma serine/threonine-protein kinase (Homo sapiens) (UniProt Q9Y243); assay: Residual activity at human PKBgamma at 10 uM in presence of 10 uM ATP relative to control; how it was run: as §1
[7] = biological target: Protein kinase C alpha type (Homo sapiens) (UniProt P17252); assay: Residual activity at human PKCalpha at 10 uM in presence of 10 uM ATP relative to control; how it was run: as §1
[8] = biological target: Serine/threonine-protein kinase Chk2 (Homo sapiens) (UniProt O96017); assay: Residual activity at human Chk2 at 10 uM in presence of 10 uM ATP relative to control
Sequence of Serine/threonine-protein kinase Chk2 (Homo sapiens) (O96017 whole entry): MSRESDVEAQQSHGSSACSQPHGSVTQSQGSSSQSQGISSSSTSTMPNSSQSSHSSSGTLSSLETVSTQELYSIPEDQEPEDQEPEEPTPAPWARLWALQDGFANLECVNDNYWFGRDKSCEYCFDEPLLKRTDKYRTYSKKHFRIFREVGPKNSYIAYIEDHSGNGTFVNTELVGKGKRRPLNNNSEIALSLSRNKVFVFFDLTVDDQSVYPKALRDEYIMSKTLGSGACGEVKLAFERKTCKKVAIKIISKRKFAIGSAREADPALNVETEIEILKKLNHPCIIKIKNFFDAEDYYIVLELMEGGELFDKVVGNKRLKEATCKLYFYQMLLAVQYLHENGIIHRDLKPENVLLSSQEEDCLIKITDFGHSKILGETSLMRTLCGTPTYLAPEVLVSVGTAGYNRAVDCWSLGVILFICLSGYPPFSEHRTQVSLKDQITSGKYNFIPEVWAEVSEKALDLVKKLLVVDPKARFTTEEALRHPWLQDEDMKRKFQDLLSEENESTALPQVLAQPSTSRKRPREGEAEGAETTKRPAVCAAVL
How it was run: (§2)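 Panel of Ser/Thr and Tyr protein kinases, each tested with 10 µM compound in the presence of 10 µM ATP; activity expressed relative to control.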

[9] = biological target: Tyrosine-protein kinase Fes/Fps (Homo sapiens) (UniProt P07332); assay: Residual activity at human Fes at 10 uM in presence of 10 uM ATP relative to control; how it was run: as §2
[10] = biological target: Fibroblast growth factor receptor 3 (Homo sapiens) (UniProt P22607); assay: Residual activity at human FGFR3 at 10 uM in presence of 10 uM ATP relative to control; how it was run: as §2
[11] = biological target: Glycogen synthase kinase-3 alpha (Homo sapiens) (UniProt P49840); assay: Residual activity at human GSK3alpha at 10 uM in presence of 10 uM ATP relative to control; how it was run: as §2
Sequence of Glycogen synthase kinase-3 alpha (Homo sapiens) (P49840 2-483 limits assumed): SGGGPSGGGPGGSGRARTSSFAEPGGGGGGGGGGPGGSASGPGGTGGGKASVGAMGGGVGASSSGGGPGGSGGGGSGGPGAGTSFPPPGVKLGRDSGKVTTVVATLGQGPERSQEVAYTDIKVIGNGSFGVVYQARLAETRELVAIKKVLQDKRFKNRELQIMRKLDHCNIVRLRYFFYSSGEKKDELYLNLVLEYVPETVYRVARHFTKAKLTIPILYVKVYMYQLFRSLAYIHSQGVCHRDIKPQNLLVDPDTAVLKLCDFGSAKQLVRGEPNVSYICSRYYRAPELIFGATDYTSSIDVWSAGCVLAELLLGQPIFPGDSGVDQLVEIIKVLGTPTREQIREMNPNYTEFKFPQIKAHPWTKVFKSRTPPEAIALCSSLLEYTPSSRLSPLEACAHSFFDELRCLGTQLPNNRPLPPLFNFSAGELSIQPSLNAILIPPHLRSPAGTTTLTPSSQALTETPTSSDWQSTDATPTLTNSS

[12] = biological target: Glycogen synthase kinase-3 beta (Homo sapiens) (UniProt P49841); assay: Residual activity at human GSK3-beta at 10 uM in presence of 10 uM ATP relative to control; how it was run: as §2
[13] = biological target: Inhibitor of nuclear factor kappa-B kinase subunit beta (Homo sapiens) (UniProt O14920); assay: Residual activity at human IKK-beta at 10 uM in presence of 10 uM ATP relative to control; how it was run: as §2
[14] = biological target: Insulin receptor (Homo sapiens) (UniProt P06213); assay: Residual activity at human IR at 10 uM in presence of 10 uM ATP relative to control; how it was run: as §2
[15] = biological target: Mitogen-activated protein kinase 9 (Homo sapiens) (UniProt P45984); assay: Residual activity at human JNK2-alpha-2 at 10 uM in presence of 10 uM ATP relative to control; how it was run: as §1
[16] = biological target: Mitogen-activated protein kinase 10 (Homo sapiens) (UniProt P53779); assay: Residual activity at human JNK3 at 10 uM in presence of 10 uM ATP relative to control; how it was run: as §1
[17] = biological target: MAP kinase-activated protein kinase 2 (Homo sapiens) (UniProt P49137); assay: Residual activity at human MAPKAPK2 at 10 uM in presence of 10 uM ATP relative to control; how it was run: as §1
Sequence of MAP kinase-activated protein kinase 2 (Homo sapiens) (P49137 whole entry, looked up): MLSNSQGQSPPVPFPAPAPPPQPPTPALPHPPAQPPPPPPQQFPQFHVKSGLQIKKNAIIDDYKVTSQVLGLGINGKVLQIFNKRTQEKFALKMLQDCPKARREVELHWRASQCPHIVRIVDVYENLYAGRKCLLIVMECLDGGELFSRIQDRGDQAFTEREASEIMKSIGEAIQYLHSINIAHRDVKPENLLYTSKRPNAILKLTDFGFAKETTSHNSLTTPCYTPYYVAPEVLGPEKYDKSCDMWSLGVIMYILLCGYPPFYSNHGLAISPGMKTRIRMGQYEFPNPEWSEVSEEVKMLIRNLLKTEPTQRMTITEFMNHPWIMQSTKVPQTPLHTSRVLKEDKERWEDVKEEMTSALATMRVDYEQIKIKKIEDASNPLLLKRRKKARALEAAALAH

[18] = biological target: Dual specificity mitogen-activated protein kinase kinase 1 (Homo sapiens) (UniProt Q02750); assay: Residual activity at human MEK1 at 10 uM in presence of 10 uM ATP relative to control; how it was run: as §1
[19] = biological target: Serine/threonine-protein kinase D1 (Homo sapiens) (UniProt Q15139); assay: Residual activity at human PKCmu at 10 uM in presence of 10 uM ATP relative to control; how it was run: as §1
[20] = biological target: Tyrosine-protein kinase Yes (Homo sapiens) (UniProt P07947); assay: Inhibition of human Yes at 10 uM in presence of 10 uM ATP relative to control; set-up: scale not given: the % may be the effect or the level left; how it was run: as §2
[21] = biological target: Dual specificity mitogen-activated protein kinase kinase 7 (Homo sapiens, UniProt O14733); assay: Inhibition of human MKK7beta
Mus musculus = assay: Reduction of neutrophil recruitment in mouse at 10 mg/kg, po; assay type: functional; set-up: scale not given: the % may be the effect or the level left
How it was run: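 Thioglycollate-induced peritonitis in mice. Compound given orally at 10 mg/kg; peritoneal neutrophil recruitment measured 4 h after thioglycollate injection, reported as percent reduction.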

[22] = Dissociation constant, pKa of the compound; assay type: physicochemical
How it was run: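 UV-metric titration under argon at 25 ± 0.5 °C. 10 mM DMSO stock diluted into 0.15 M KCl containing 60, 50, 40 or 30 wt% MeOH, with 0.25 mM KH2PO4. Brought to pH 11.0 with 0.5 M KOH, then titrated with 0.5 M HCl to pH 4, at most 0.15 pH unit per step. UV 200-500 nm recorded after each addition; Yasuda-Shedlovsky extrapolation to zero cosolvent.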

Rattus norvegicus = assay: Volume of distribution in rat at 10 mg/kg, iv; assay type: ADME, organism-based; set-up: dose 10 mg/kg, route intravenous; conditions: in vivo
How it was run: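 Given to rats as a single 10 mg/kg intravenous dose of the potassium salt, run alongside a matching oral arm. Pharmacokinetic parameters derived were CL, AUC, Cmax, t1/2 and Vd.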

[23] = AUC in rat at 10 mg/kg, po; assay type: ADME, organism-based; set-up: dose 10 mg/kg, route oral; conditions: plasma
How it was run: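 Rats given a single 10 mg/kg dose, intravenously or orally. The compound was given as its potassium salt, prepared with KOH in THF/water, for the in vivo work.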

[24] = biological target: Phosphatidylinositol 4,5-bisphosphate 3-kinase catalytic subunit alpha isoform (Homo sapiens, UniProt P42336); assay: Inhibition of human PI3Kalpha
Sequence of Phosphatidylinositol 4,5-bisphosphate 3-kinase catalytic subunit alpha isoform (P42336 whole entry, canonical isoform): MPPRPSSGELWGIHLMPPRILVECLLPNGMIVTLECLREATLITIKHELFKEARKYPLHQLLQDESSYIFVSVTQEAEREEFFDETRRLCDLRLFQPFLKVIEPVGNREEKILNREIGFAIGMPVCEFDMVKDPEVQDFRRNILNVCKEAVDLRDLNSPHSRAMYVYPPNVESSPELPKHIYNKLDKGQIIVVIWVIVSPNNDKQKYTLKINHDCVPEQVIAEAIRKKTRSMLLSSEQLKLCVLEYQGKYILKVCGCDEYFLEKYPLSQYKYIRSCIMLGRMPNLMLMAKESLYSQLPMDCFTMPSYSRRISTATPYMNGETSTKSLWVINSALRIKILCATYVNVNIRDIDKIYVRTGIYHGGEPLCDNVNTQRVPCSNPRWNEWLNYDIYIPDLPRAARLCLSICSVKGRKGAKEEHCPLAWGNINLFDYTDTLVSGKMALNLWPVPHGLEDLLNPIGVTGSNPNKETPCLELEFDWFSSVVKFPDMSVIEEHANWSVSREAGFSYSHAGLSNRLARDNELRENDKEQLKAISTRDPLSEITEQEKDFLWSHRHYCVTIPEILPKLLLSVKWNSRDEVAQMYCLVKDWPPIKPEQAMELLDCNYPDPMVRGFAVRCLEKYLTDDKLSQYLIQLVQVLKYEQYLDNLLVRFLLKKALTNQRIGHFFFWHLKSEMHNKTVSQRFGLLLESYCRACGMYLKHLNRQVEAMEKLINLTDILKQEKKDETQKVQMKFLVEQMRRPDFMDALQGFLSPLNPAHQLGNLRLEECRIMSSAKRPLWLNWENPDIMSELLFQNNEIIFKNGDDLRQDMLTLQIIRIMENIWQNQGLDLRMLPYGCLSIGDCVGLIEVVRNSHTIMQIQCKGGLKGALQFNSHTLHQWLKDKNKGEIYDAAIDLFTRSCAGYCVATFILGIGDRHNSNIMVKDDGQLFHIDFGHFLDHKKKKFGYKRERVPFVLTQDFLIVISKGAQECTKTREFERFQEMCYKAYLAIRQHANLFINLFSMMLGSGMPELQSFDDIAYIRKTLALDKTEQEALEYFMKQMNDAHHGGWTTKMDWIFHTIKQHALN

[25] = biological target: Aurora kinase A (Homo sapiens) (UniProt O14965); assay: Residual activity at human Aurora A at 10 uM in presence of 10 uM ATP relative to control; how it was run: as §2
Sequence of Aurora kinase A (Homo sapiens) (O14965 whole entry): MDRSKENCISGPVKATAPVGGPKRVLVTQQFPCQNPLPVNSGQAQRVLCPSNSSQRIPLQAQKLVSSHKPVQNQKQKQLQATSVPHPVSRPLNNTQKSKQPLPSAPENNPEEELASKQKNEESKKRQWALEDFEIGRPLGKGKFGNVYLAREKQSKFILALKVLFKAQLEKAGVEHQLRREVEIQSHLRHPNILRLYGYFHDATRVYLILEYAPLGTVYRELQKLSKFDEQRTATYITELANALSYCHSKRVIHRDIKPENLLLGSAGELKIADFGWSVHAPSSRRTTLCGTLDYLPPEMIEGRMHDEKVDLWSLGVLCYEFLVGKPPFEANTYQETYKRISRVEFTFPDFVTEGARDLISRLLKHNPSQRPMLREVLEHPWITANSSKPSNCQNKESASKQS

[26] = biological target: Tyrosine-protein kinase receptor UFO (Homo sapiens) (UniProt P30530); assay: Residual activity at human Axl at 10 uM in presence of 10 uM ATP relative to control; how it was run: as §2
[27] = biological target: Tyrosine-protein kinase Blk (Mus musculus) (UniProt P16277); assay: Residual activity at mouse Blk at 10 uM in presence of 10 uM ATP relative to control; how it was run: as §1
[28] = biological target: Calcium/calmodulin-dependent protein kinase type IV (Homo sapiens) (UniProt Q16566); assay: Residual activity at human CaMK4 at 10 uM in presence of 10 uM ATP relative to control; how it was run: as §2
Sequence of Calcium/calmodulin-dependent protein kinase type IV (Homo sapiens) (Q16566 whole entry): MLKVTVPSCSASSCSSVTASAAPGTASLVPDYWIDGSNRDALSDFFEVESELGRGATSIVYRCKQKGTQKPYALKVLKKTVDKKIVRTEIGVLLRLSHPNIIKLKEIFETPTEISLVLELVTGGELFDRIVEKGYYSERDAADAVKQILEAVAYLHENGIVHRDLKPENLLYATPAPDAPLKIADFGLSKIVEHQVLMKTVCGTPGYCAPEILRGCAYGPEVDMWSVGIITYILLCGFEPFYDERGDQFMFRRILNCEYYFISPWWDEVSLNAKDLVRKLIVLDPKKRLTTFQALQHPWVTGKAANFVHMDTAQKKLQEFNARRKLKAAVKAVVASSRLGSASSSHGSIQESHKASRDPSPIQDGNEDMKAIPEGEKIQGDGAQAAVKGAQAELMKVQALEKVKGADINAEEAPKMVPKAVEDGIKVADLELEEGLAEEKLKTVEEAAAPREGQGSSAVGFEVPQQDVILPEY

THP-1 = assay: Inhibition of CSF-1-induced PKB/Akt phosphorylation in THP1 cells; conditions: Homo sapiens

Work on O=C1NC(=O)/C(=C/c2ccc(-c3ccc(F)cc3O)o2)S1 yielded an Activity [1] of 105%, an Activity [2] of 178% and an Activity [3] of 85%. It also gave an Activity [4] of 96%, an Activity [5] of 103% and an Activity [6] of 96%. It also gave an Activity [7] of 98%, an Activity [8] of 82% and an Activity [9] of 90%. It also gave an Activity [10] of 121%, an Activity [11] of 66% and an Activity [12] of 84%. The Activity [13] was 89%, the Activity [14] was 90% and the Activity [15] was 97%. The Activity [16] was 86%, the Activity [17] was 117% and the Activity [18] was 96%. The Activity [19] was 98%, the Activity [20] was 99% and the IC50 [21] was > 10 µM. For the same compound, the Activity (Mus musculus) was 35%, the pKa [22] was 8.4 and the Vdss (Rattus norvegicus) was 25.3 L/kg. It also gave an AUC [23] of 847 ng·h/mL, an IC50 [24] of 0.94 µM and an Activity [25] of 85%. For the same compound, the Activity [26] was 74%, the Activity [27] was 70% and the Activity [28] was 111%. For the same compound, the IC50 (THP-1) was 4.73 µM.
